Experimental data reported in ChEMBL document CHEMBL3734698, “1H-Pyrazolo[3,4-g]hexahydro-isoquinolines as potent GR antagonists with reduced hERG inhibition and an improved pharmacokinetic profile” (Bioorg Med Chem Lett, 2015).
Calls of active or inactive are those of the source. The rule behind the calls is not given here.

Experiments:
Glucocorticoid receptor [1] = target: T1, Glucocorticoid receptor (Homo sapiens, UniProt P04150); assay: Binding affinity to human recombinant glucocorticoid receptor by fluorescence polarization assay
T1 sequence (P04150 whole entry): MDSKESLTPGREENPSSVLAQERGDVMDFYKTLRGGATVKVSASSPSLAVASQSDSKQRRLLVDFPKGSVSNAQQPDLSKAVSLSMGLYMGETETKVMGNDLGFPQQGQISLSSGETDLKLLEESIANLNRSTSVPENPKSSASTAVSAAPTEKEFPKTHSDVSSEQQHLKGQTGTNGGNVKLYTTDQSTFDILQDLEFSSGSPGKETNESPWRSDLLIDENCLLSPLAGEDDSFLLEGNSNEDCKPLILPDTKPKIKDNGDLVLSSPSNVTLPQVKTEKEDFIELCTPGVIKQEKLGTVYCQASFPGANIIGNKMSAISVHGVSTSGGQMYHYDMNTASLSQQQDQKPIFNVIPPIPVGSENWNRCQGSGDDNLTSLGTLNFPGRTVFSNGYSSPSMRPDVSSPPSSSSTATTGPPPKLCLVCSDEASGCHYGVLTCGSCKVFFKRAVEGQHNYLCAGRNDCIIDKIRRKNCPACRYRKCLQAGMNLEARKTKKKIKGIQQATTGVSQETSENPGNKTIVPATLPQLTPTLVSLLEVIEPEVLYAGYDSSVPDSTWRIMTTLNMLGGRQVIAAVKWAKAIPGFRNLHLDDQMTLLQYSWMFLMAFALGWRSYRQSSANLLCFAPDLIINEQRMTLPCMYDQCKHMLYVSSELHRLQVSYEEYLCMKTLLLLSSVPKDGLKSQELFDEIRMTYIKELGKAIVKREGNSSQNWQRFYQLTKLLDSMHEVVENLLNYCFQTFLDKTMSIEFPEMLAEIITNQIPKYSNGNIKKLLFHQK

Glucocorticoid receptor [2] = target: T1, Glucocorticoid receptor; assay: Antagonist activity at glucocorticoid receptor in human HepG2 cells assessed as inhibition of glucocorticoid-induced TAT activity after 24 hrs; format: cell-based
hERG (KCNH2) [3] = target: T2, hERG (KCNH2) (Homo sapiens, UniProt Q12809); assay: Inhibition of human ERG at 1 uM by patch clamp technique
T2 sequence (Q12809 whole entry): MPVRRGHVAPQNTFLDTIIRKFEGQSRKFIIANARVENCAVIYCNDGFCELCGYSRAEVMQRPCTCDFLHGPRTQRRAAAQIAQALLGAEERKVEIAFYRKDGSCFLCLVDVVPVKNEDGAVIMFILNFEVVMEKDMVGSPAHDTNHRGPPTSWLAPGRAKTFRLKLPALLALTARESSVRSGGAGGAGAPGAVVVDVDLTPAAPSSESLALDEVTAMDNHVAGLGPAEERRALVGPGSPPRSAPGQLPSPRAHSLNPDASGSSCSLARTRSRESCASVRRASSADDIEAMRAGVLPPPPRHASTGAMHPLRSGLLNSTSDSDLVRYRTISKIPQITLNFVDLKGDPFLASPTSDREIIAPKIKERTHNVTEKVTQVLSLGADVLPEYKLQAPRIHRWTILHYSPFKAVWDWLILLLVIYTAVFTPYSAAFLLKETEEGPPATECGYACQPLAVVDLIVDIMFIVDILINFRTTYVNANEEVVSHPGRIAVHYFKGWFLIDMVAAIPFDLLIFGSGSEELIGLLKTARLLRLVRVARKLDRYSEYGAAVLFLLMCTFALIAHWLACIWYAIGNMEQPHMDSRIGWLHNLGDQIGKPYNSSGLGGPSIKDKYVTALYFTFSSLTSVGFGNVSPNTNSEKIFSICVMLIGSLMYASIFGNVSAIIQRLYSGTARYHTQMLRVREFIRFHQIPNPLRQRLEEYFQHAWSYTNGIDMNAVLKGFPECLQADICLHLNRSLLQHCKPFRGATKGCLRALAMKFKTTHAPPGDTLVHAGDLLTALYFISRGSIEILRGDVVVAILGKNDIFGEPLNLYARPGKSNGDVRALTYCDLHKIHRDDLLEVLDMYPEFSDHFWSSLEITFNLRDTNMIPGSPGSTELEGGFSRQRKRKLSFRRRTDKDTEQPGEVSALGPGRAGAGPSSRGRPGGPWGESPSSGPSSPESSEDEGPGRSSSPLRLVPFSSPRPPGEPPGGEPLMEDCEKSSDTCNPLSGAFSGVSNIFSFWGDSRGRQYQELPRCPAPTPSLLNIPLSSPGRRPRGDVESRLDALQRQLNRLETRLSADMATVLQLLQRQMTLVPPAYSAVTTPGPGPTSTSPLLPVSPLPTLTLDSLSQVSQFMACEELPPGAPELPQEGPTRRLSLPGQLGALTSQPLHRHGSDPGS

hERG (KCNH2) [4] = target: T2, hERG (KCNH2); assay: Inhibition of human ERG at 10 uM by patch clamp technique
Rattus norvegicus [5] = assay: Reduction in cortisone-induced insulin level in rat at 30 mg/kg, po bid; format: functional, organism-based
Summary of the method: (§1)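 Rats received cortisone 30 mg/kg sc once daily for six days. Test agent was given orally twice daily at 30 mg/kg. Glucose and insulin levels were compared with cortisone-only and no-cortisone controls, with mifepristone at the same oral regimen as positive control.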

Rattus norvegicus [6] = assay: Reduction in cortisone-induced glucose level in rat at 30 mg/kg, po bid; format: functional, organism-based; summary of the method: as §1
[7] = Cmax in rat at 5 mg/kg, po; format: ADME, organism-based; parameters: dose 5 mg/kg, route oral; settings: in vivo
Summary of the method: (§2)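 Rat pharmacokinetics: oral dosing at 5 mg/kg in 10% DMSO in 0.5% aqueous methyl cellulose. Intravenous dosing at 1 mg/kg in 10% DMSO, 45% PEG400 and 45% propylene glycol. Plasma Cmax was taken after the oral dose and clearance after the iv dose, and oral bioavailability was derived.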

[8] = Clearance in rat at 1 mg/kg, iv; format: ADME, organism-based; settings: in vivo; summary of the method: as §2
Rattus norvegicus [9] = assay: Reduction in olanzapine-induced weight gain in rat at 20 mg/kg, po bid administered for 21 days measured from day 4 of compound dosing; format: functional, organism-based
Hepatocyte [10] = assay: Agonist activity at glucocorticoid receptor in dog primary hepatocytes assessed as […] TAT activity relative to control; format: cell-based; settings: Canis lupus familiaris
[11] = Oral bioavailability in rat at 5 mg/kg; format: ADME, organism-based; settings: in vivo; summary of the method: as §2
Glucocorticoid receptor [12] = target: T1, Glucocorticoid receptor; assay: Antagonist activity at glucocorticoid receptor in human primary hepatocytes assessed as inhibition of glucocorticoid-induced TAT activity; format: cell-based, Hepatocyte
Summary of the method: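 Primary human hepatocytes stimulated with dexamethasone to induce tyrosine amino transferase (TAT) activity. Compounds were tested for their ability to block this dexamethasone effect as a measure of GR antagonism. They were also run without dexamethasone to check for TAT induction, a measure of GR agonism. Read-out was TAT activity, reported as K_i.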

Glucocorticoid receptor [13] = target: T3, Glucocorticoid receptor (Rattus norvegicus, UniProt P06536); assay: Agonist activity at glucocorticoid receptor in rat primary hepatocytes assessed as inhibition of glucocorticoid-induced TAT activity; format: cell-based, Hepatocyte
T3 sequence (P06536 whole entry): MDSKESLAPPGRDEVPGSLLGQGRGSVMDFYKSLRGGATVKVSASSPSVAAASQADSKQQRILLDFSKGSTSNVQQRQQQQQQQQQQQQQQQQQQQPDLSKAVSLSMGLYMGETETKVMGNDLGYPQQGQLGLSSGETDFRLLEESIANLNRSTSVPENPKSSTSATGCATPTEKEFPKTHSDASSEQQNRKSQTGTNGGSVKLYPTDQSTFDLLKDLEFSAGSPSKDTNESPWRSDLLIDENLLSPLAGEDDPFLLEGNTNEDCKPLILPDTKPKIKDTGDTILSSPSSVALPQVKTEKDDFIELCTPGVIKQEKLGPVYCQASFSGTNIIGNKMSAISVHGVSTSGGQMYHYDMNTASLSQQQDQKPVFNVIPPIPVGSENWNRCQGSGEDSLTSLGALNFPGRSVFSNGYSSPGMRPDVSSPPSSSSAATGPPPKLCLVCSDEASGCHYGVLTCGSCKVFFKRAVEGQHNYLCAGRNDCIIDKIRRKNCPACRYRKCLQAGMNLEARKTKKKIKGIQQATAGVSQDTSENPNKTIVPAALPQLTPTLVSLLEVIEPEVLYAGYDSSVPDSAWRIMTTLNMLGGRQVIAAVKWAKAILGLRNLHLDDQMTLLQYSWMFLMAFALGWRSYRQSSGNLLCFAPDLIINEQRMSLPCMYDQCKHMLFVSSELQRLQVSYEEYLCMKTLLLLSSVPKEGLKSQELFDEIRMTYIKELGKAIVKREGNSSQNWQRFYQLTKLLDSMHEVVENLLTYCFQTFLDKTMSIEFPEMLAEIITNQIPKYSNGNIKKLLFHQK

[14] = target: Voltage-gated inwardly rectifying potassium channel KCNH2 (Homo sapiens, UniProt Q12809); assay: Inhibition of human ERG by patch clamp technique
Sequence of Voltage-gated inwardly rectifying potassium channel KCNH2 (Q12809 whole entry): as the sequence (Q12809 whole entry) above

[15] = Antagonist activity at glucocorticoid receptor in cynomolgus monkey primary hepatocytes assessed as inhibition of glucocorticoid-induced TAT activity; format: cell-based, Macaca fascicularis; settings: hepatocyte
Summary of the method: (§3)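 Glucocorticoid receptor antagonism was measured as blockade of dexamethasone-induced tyrosine amino transferase (TAT) activity. Cells were rat H4IIEC3 cells or primary hepatocytes from rat or cynomolgus monkey, as the line specifies.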

[16] = target: T4, Glucocorticoid receptor (Rattus norvegicus) (UniProt P06536); assay: Agonist activity at glucocorticoid receptor in rat primary hepatocytes assessed as inhibition of glucocorticoid-induced TAT activity relative to control; format: cell-based; settings: Hepatocyte
T4 sequence (whole entry): T3 sequence (P06536 whole entry)

Hepatocyte [17] = assay: Antagonist activity at glucocorticoid receptor in cynomolgus monkey primary hepatocytes assessed as inhibition of glucocorticoid-induced TAT activity relative to control; format: cell-based; settings: Macaca fascicularis; summary of the method: as §3
[18] = Agonist activity at glucocorticoid receptor in dog primary hepatocytes assessed as […] TAT activity; format: cell-based; settings: Canis lupus familiaris, Hepatocyte
Glucocorticoid receptor [19] = target: T3, Glucocorticoid receptor; assay: (§4) Antagonist activity at glucocorticoid receptor in rat primary hepatocytes assessed as inhibition of glucocorticoid-induced TAT activity; format: cell-based, Hepatocyte; summary of the method: as §3
[20] = target: T4, Glucocorticoid receptor (Rattus norvegicus); assay: Antagonist activity at glucocorticoid receptor in rat primary hepatocytes assessed as inhibition of glucocorticoid-induced TAT activity relative to control; format: cell-based; settings: Hepatocyte; summary of the method: as §3
Glucocorticoid receptor [21] = target: T3, Glucocorticoid receptor; assay: Antagonist activity at glucocorticoid receptor in rat H4IIEC3 cells assessed as glucocorticoid-induced TAT activity; format: cell-based; summary of the method: as §3
[22] = target: T4, Glucocorticoid receptor (Rattus norvegicus); assay: as §4; format: cell-based; settings: Hepatocyte; summary of the method: as §3

| Compound | Ki (Glucocorticoid receptor [1]) [nM] | Ki (Glucocorticoid receptor [2]) [nM] | inhibition at 1 µM (hERG (KCNH2) [3]) [%] | inhibition at 10 µM (hERG (KCNH2) [4]) [%] | Cmax [7] [ng/mL] | clearance [8] [mL/min/kg] | also measured |
| --- | --- | --- | --- | --- | --- | --- | --- |
| O=C(c1cscn1)[C@]12Cc3cnn(-c4ccc(F)cc4)c3C=C1CCN(S(=O)(=O)c1ccc(C(F)(F)F)cc1)C2 | 0.14 | 22 |  |  |  |  |  |
| Cc1ccc(S(=O)(=O)N2CCC3=Cc4c(cnn4-c4ccc(F)cc4)C[C@]3(C(=O)c3ccccn3)C2)cc1 | 0.22 | 4.5 | 34 | 59 |  |  |  |
| O=C(c1ccccn1)[C@]12Cc3cnn(-c4ccc(F)cc4)c3C=C1CCN(S(=O)(=O)c1ccc(F)cc1)C2 | 0.13 | 16 |  |  |  |  |  |
| Cc1cccc(S(=O)(=O)N2CCC3=Cc4c(cnn4-c4ccc(F)cc4)C[C@]3(C(=O)c3ccccn3)C2)c1 | 0.14 | 6.8 | 17 | 30 |  |  |  |
| CC#C[C@]1(O)CC[C@H]2[C@@H]3CCC4=CC(=O)CCC4=C3[C@@H](c3ccc(N(C)C)cc3)C[C@@]21C |  |  |  |  |  |  | Activity (Rattus norvegicus [5]): Active; Activity (Rattus norvegicus [6]): Active |
| O=C(c1cnccn1)[C@]12Cc3cnn(-c4ccc(F)cc4)c3C=C1CCN(S(=O)(=O)c1ccc(C(F)(F)F)cc1)C2 | 0.21 | 98 |  |  |  |  |  |
| O=C(c1ccccn1)[C@]12Cc3cnn(-c4ccc(F)cc4)c3C=C1CCN(S(=O)(=O)c1cccc(Cl)c1)C2 | 0.25 | 11 | 14 | 35 | 112 | 70 |  |
| CCOC[C@]12Cc3cnn(-c4ccc(F)cc4)c3C=C1CCN(S(=O)(=O)c1ccc(C(F)(F)F)cc1)C2 |  |  |  |  |  |  | Activity (Rattus norvegicus [9]): Active |
| O=C(c1ccccn1)[C@]12Cc3cnn(-c4ccc(F)cc4)c3C=C1CCN(S(=O)(=O)c1ccc(C(F)(F)F)c(F)c1)C2 | 0.29 | 11 | 8 | 17 | 322 | 28.7 |  |
| O=C(c1ccccn1)[C@]12Cc3cnn(-c4ccc(F)cc4)c3C=C1CCN(S(=O)(=O)c1ccc(C(F)(F)F)cc1)C2 [DAZUCORILANT] | 0.16 |  |  |  | 375 | 11 | Emax (Hepatocyte [10]): 110%; bioavailability [11]: 31%; Ki (Glucocorticoid receptor [12]): 100 nM; Activity (Rattus norvegicus [5]): inactive; EC50 (Glucocorticoid receptor [13]): 280 nM; Activity (Rattus norvegicus [9]): Active; IC50 [14]: 5000 nM; Ki [15]: 765 nM; Activity (Rattus norvegicus [6]): Active; Emax [16]: 51%; Imax (Hepatocyte [17]): 100%; EC50 [18]: 1600 nM; Ki (Glucocorticoid receptor [19]): 13 nM; Imax [20]: 62% |
| O=C(c1ccccn1)[C@]12Cc3cnn(-c4ccc(F)cc4)c3C=C1CCN(S(=O)(=O)c1ccc(Cl)c(Cl)c1)C2 | 0.64 | 14 | 7 | 16 | 437 |  | Activity (Rattus norvegicus [5]): Active; IC50 [14]: > 10000 nM; Activity (Rattus norvegicus [6]): Active; Ki (Glucocorticoid receptor [21]): 8.5 nM; Efficacy [22]: 74%; Ki (Glucocorticoid receptor [19]): 150 nM |
| O=C(c1ccccn1)[C@]12Cc3cnn(-c4ccc(F)cc4)c3C=C1CCN(S(=O)(=O)c1cccc(C(F)(F)F)c1)C2 | 0.1 | 14 |  |  | 155 | 40 |  |
